Converted amounts (≈) assume the structure as drawn. Where a SMILES comes first, the peptide text is derived from it. [ ]: non-standard residue; d: D form. Orn = NCCC[C@H](N)C(=O)O
How the values were obtained:
Staphylococcus aureus [1] = experiment: Antibacterial activity against methicillin-resistant Staphylococcus aureus ATCC 33592 in presence of 25 mg/L calcium by microdilution method; format: functional
In short: (§1)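 CLSI broth microdilution in cation-adjusted Mueller-Hinton broth (CAMHB); compounds dissolved in CAMHB or a little DMSO then broth. Overnight cultures suspended in saline to 0.5 McFarland, diluted 1:100 in CAMHB and added to wells of diluted compound. Drug-free wells subcultured quantitatively for actual colony counts. Calcium at 25 or 50 mg/L as the line states.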

Staphylococcus aureus [2] = experiment: Antibacterial activity against methicillin-susceptible Staphylococcus aureus ATCC 29213 in presence of 25 mg/L calcium by microdilution method; format: functional; in short: as §1
Enterococcus faecalis [3] = experiment: Antibacterial activity against Enterococcus faecalis ATCC 29212 in presence of 25 mg/L calcium by microdilution method; format: functional; in short: as §1
Escherichia coli [4] = experiment: Antibacterial activity against Escherichia coli ATCC 25922 in presence of 25 mg/L calcium by microdilution method; format: functional
In short: (§2)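 CLSI broth microdilution MIC. Compounds dissolved in cation-adjusted Mueller-Hinton broth (CAMHB), or in a little DMSO then broth. Overnight cultures suspended in saline to 0.5 McFarland, diluted 1:100 in CAMHB, added to wells of diluted compound. Drug-free wells quantitatively subcultured to confirm actual colony counts. Calcium at 25 or 50 mg/L.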

[5] = test system: Staphylococcus epidermidis; experiment: Antibacterial activity against methicillin-resistant Staphylococcus epidermidis MRL 19010 in presence of 25 mg/L calcium by microdilution method; format: functional; in short: as §1
Enterococcus faecalis [6] = experiment: Antibacterial activity against vancomycin-resistant Enterococcus faecalis MRL 17001 in presence of 25 mg/L calcium by microdilution method; format: functional; in short: as §1
Bacillus subtilis [7] = experiment: Antibacterial activity against Bacillus subtilis MRL 18734 in presence of 25 mg/L calcium by microdilution method; format: functional; in short: as §2
Bacillus cereus [8] = experiment: Antibacterial activity against Bacillus cereus MRL 18731 in presence of 25 mg/L calcium by microdilution method; format: functional; in short: as §2
Enterococcus faecalis [9] = experiment: Antibacterial activity against Enterococcus faecalis ATCC 29212 in presence of 50 mg/L calcium by microdilution method; format: functional; in short: as §1
Escherichia coli [10] = experiment: Antibacterial activity against Escherichia coli ATCC 25922 in presence of 50 mg/L calcium by microdilution method; format: functional; in short: as §2
[11] = test system: Staphylococcus epidermidis; experiment: Antibacterial activity against methicillin-resistant Staphylococcus epidermidis MRL 19010 in presence of 50 mg/L calcium by microdilution method; format: functional; in short: as §1
Enterococcus faecalis [12] = experiment: Antibacterial activity against vancomycin-resistant Enterococcus faecalis MRL 17001 in presence of 50 mg/L calcium by microdilution method; format: functional; in short: as §1
Bacillus subtilis [13] = experiment: Antibacterial activity against Bacillus subtilis MRL 18734 in presence of 50 mg/L calcium by microdilution method; format: functional
In short: (§3)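 CLSI broth microdilution. Compounds dissolved in cation-adjusted Mueller-Hinton broth (CAMHB), or in a small amount of DMSO followed by broth. Overnight cultures suspended in saline to 0.5 McFarland, diluted 1:100 in CAMHB and added to wells of diluted compound. Drug-free wells subcultured quantitatively to give actual colony counts. Calcium tested at 50 mg/L, alongside the standard 25 mg/L.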

Bacillus cereus [14] = experiment: Antibacterial activity against Bacillus cereus MRL 18731 in presence of 50 mg/L calcium by microdilution method; format: functional; in short: as §3
Staphylococcus aureus [15] = experiment: microbe, parasite or virus in culture; settings: ATCC 33592
Staphylococcus aureus [16] = experiment: microbe, parasite or virus in culture; settings: ATCC 29213

CC(C)C[C@@H]1NC(=O)[C@H](CCCN)NC(=O)[C@H](C(C)C)NC(=O)[C@H](Cc2ccc(O)cc2)NC(=O)[C@H](CCCCN)NC(=O)[C@H](CC(N)=O)NC(=O)[C@@H](CCCCN)NC(=O)[C@H](Cc2ccccc2)NC(=O)[C@@H]2CCCN2C(=O)[C@@H](Cc2ccccc2)NC1=O
MIC (Staphylococcus aureus [1]): 16 µg/mL | MIC (Staphylococcus aureus [2]): 16 µg/mL | MIC (Enterococcus faecalis [3]): 32 µg/mL | MIC (Escherichia coli [4]): 32 µg/mL | MIC [5]: 4 µg/mL | MIC (Enterococcus faecalis [6]): 8 µg/mL | MIC (Bacillus subtilis [7]): 2 µg/mL | MIC (Bacillus cereus [8]): 16 µg/mL

CC(C)C[C@@H]1NC(=O)[C@H](CCCN)NC(=O)[C@H](C(C)C)NC(=O)[C@H](Cc2ccc(O)cc2)NC(=O)[C@H](CCCCN)NC(=O)[C@H](CC(N)=O)NC(=O)[C@@H](Cc2ccccc2)NC(=O)[C@H](Cc2c(F)c(F)c(F)c(F)c2F)NC(=O)[C@@H]2CCCN2C(=O)[C@@H](Cc2ccccc2)NC1=O
MIC (Staphylococcus aureus [1]): 8 µg/mL | MIC (Staphylococcus aureus [2]): 16 µg/mL | MIC (Enterococcus faecalis [3]): 4 µg/mL | MIC (Escherichia coli [4]): > 256 µg/mL | MIC [5]: 4 µg/mL | MIC (Enterococcus faecalis [6]): 4 µg/mL | MIC (Bacillus subtilis [7]): 8 µg/mL | MIC (Bacillus cereus [8]): 8 µg/mL

CC(C)C[C@@H]1NC(=O)[C@H](CCCN)NC(=O)[C@H](C(C)C)NC(=O)[C@H](Cc2ccc(O)cc2)NC(=O)[C@H](CCC(N)=O)NC(=O)[C@H](CC(N)=O)NC(=O)[C@@H](CCCCN)NC(=O)[C@H](Cc2ccccc2)NC(=O)[C@@H]2CCCN2C(=O)[C@@H](Cc2ccccc2)NC1=O
MIC (Staphylococcus aureus [1]): 64 µg/mL | MIC (Staphylococcus aureus [2]): 32 µg/mL | MIC (Enterococcus faecalis [3]): 64 µg/mL | MIC (Escherichia coli [4]): 128 µg/mL | MIC [5]: 32 µg/mL | MIC (Enterococcus faecalis [6]): 32 µg/mL | MIC (Bacillus subtilis [7]): 16 µg/mL | MIC (Bacillus cereus [8]): 64 µg/mL

CC(C)C[C@@H]1NC(=O)[C@H](CCCN)NC(=O)[C@H](C(C)C)NC(=O)[C@H](Cc2ccc(O)cc2)NC(=O)[C@H](CCCCN)NC(=O)[C@H](CC(N)=O)NC(=O)[C@@H](CCCCN)NC(=O)[C@H](Cc2c(F)c(F)c(F)c(F)c2F)NC(=O)[C@@H]2CCCN2C(=O)[C@@H](Cc2ccccc2)NC1=O
MIC (Staphylococcus aureus [1]): 8 µg/mL | MIC (Staphylococcus aureus [2]): 8 µg/mL | MIC (Enterococcus faecalis [3]): 16 µg/mL | MIC (Escherichia coli [4]): 32 µg/mL | MIC [5]: 4 µg/mL | MIC (Enterococcus faecalis [6]): 4 µg/mL | MIC (Bacillus subtilis [7]): 2 µg/mL | MIC (Bacillus cereus [8]): 4 µg/mL

CC(C)C[C@@H]1NC(=O)[C@H](CCCN)NC(=O)[C@H](C(C)C)NC(=O)[C@H](Cc2ccc(O)cc2)NC(=O)[C@H](CCC(N)=O)NC(=O)[C@H](CC(N)=O)NC(=O)[C@@H](Cc2ccccc2)NC(=O)[C@H](Cc2c(F)c(F)c(F)c(F)c2F)NC(=O)[C@@H]2CCCN2C(=O)[C@@H](Cc2ccccc2)NC1=O
MIC (Staphylococcus aureus [1]): 16 µg/mL | MIC (Staphylococcus aureus [2]): 8 µg/mL | MIC (Enterococcus faecalis [3]): 4 µg/mL | MIC (Escherichia coli [4]): > 256 µg/mL | MIC [5]: 8 µg/mL | MIC (Enterococcus faecalis [6]): 8 µg/mL | MIC (Bacillus subtilis [7]): 4 µg/mL | MIC (Bacillus cereus [8]): 4 µg/mL

CC(C)C[C@@H]1NC(=O)[C@H](CCCN)NC(=O)[C@H](C(C)C)NC(=O)[C@H](Cc2c(F)c(F)c(F)c(F)c2F)NC(=O)[C@H](CCC(N)=O)NC(=O)[C@H](CC(N)=O)NC(=O)[C@@H](Cc2ccccc2)NC(=O)[C@H](Cc2ccccc2)NC(=O)[C@@H]2CCCN2C(=O)[C@@H](Cc2ccccc2)NC1=O
MIC (Staphylococcus aureus [1]): 16 µg/mL | MIC (Staphylococcus aureus [2]): 16 µg/mL | MIC (Enterococcus faecalis [3]): 2 µg/mL | MIC (Escherichia coli [4]): > 256 µg/mL | MIC [5]: 2 µg/mL | MIC (Enterococcus faecalis [6]): 2 µg/mL | MIC (Bacillus subtilis [7]): 8 µg/mL | MIC (Bacillus cereus [8]): 8 µg/mL

CC(C)C[C@@H]1NC(=O)[C@H](CCCN)NC(=O)[C@H](C(C)C)NC(=O)[C@H](Cc2c(F)c(F)c(F)c(F)c2F)NC(=O)[C@H](CCC(N)=O)NC(=O)[C@H](CC(N)=O)NC(=O)[C@@H](Cc2ccccc2)NC(=O)[C@H](Cc2c(F)c(F)c(F)c(F)c2F)NC(=O)[C@@H]2CCCN2C(=O)[C@@H](Cc2ccccc2)NC1=O
MIC (Staphylococcus aureus [1]): > 256 µg/mL | MIC (Staphylococcus aureus [2]): > 256 µg/mL | MIC (Enterococcus faecalis [3]): 32 µg/mL | MIC (Escherichia coli [4]): > 256 µg/mL | MIC [5]: 256 µg/mL | MIC (Enterococcus faecalis [6]): 32 µg/mL | MIC (Bacillus subtilis [7]): 128 µg/mL | MIC (Bacillus cereus [8]): 256 µg/mL

CCCCCCCCCC(=O)N[C@@H](Cc1c[nH]c2ccccc12)C(=O)N[C@H](CC(N)=O)C(=O)N[C@@H](CC(=O)O)C(=O)N[C@@H]1C(=O)NCC(=O)N[C@@H](CCCN)C(=O)N[C@@H](CC(=O)O)C(=O)N[C@H](C)C(=O)N[C@@H](CC(=O)O)C(=O)NCC(=O)N[C@H](CO)C(=O)N[C@@H]([C@H](C)CC(=O)O)C(=O)N[C@@H](CC(=O)c2ccccc2N)C(=O)O[C@@H]1C
MIC (Staphylococcus aureus [1]): 1 µg/mL | MIC (Staphylococcus aureus [2]): 1 µg/mL | MIC (Enterococcus faecalis [3]): 1 µg/mL | MIC (Escherichia coli [4]): > 128 µg/mL | MIC [5]: 1 µg/mL | MIC (Enterococcus faecalis [6]): 2 µg/mL | MIC (Bacillus subtilis [7]): 1 µg/mL | MIC (Bacillus cereus [8]): 0.5 µg/mL | MIC (Enterococcus faecalis [9]): 1 µg/mL | MIC (Escherichia coli [10]): > 128 µg/mL | MIC [11]: 0.5 µg/mL | MIC (Enterococcus faecalis [12]): 1 µg/mL | MIC (Bacillus subtilis [13]): 0.25 µg/mL | MIC (Bacillus cereus [14]): 0.25 µg/mL | MIC (Staphylococcus aureus [15]): 0.25 µg/mL (≈ 0.154 µM) | MIC (Staphylococcus aureus [16]): 0.25 µg/mL (≈ 0.154 µM)

CC(C)C[C@@H]1NC(=O)[C@H](CCCN)NC(=O)[C@H](C(C)C)NC(=O)[C@H](Cc2ccc(O)cc2)NC(=O)[C@H](CCCCN)NC(=O)[C@H](CC(N)=O)NC(=O)[C@@H](Cc2ccccc2)NC(=O)[C@H](Cc2ccccc2)NC(=O)[C@@H]2CCCN2C(=O)[C@@H](Cc2ccccc2)NC1=O (cyclo(F[dF]NKYV[Orn]L[dF]P))
MIC (Staphylococcus aureus [1]): 4 µg/mL | MIC (Staphylococcus aureus [2]): 4 µg/mL | MIC (Enterococcus faecalis [3]): 2 µg/mL | MIC (Escherichia coli [4]): 128 µg/mL | MIC [5]: 2 µg/mL | MIC (Enterococcus faecalis [6]): 2 µg/mL | MIC (Bacillus subtilis [7]): 2 µg/mL | MIC (Bacillus cereus [8]): 2 µg/mL

CC(C)C[C@@H]1NC(=O)[C@H](CCCN)NC(=O)[C@H](C(C)C)NC(=O)[C@H](Cc2ccc(O)cc2)NC(=O)[C@H](CCC(N)=O)NC(=O)[C@H](CC(N)=O)NC(=O)[C@@H](Cc2ccccc2)NC(=O)[C@H](Cc2ccccc2)NC(=O)[C@@H]2CCCN2C(=O)[C@@H](Cc2ccccc2)NC1=O [TYROCIDINE A] (cyclo(F[dF]NQYV[Orn]L[dF]P))
MIC (Staphylococcus aureus [1]): 32 µg/mL | MIC (Staphylococcus aureus [2]): 32 µg/mL | MIC (Enterococcus faecalis [3]): 16 µg/mL | MIC (Escherichia coli [4]): > 128 µg/mL | MIC [5]: 16 µg/mL | MIC (Enterococcus faecalis [6]): 16 µg/mL | MIC (Bacillus subtilis [7]): 16 µg/mL | MIC (Bacillus cereus [8]): 16 µg/mL
